Compound activity as filed in PubChem BioAssay.
PABP polyA inh: PABP-poly(A) binding inhibition. P11940. PABP-poly(A) RNA binding, fluorescence polarization. inhibition, % at 35 µM. hit rate 1% among 290,000. AID 2014;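 note: calls also rest on retests at 20 µM and on dose response follow-up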
Target sequence (P11940 whole entry, looked up): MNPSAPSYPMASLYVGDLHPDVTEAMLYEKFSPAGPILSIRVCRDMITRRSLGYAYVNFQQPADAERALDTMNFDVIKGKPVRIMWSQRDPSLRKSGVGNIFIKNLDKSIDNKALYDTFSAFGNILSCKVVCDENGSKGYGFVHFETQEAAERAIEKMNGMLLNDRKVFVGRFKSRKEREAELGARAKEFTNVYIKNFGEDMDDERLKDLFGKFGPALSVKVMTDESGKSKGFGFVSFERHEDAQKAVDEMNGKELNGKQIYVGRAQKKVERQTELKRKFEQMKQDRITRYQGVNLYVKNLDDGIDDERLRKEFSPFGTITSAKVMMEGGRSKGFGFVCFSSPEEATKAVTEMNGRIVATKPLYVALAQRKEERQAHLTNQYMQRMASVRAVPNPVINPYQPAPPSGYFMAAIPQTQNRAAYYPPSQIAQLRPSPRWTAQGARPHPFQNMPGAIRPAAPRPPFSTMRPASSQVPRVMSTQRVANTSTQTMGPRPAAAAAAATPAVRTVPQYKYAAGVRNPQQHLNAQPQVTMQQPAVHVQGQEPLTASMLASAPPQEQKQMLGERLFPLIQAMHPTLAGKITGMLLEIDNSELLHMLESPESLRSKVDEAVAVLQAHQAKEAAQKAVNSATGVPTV
eIF4H inh: inhibitors of RNA binding by human eIF4H; eIF4H fluorescence polarization binding assay; Q15056; hit rate 0.94% among 290,000; inhibition, % at 35 µM;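 note: calls also rest on retests at 20 µM and on dose response follow-up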
PABP1 MLLE inh: blocks PAM2 peptide binding to the PABP1 MLLE domain; hit rate 0.36% among 360,000; inhibition, % at 20 µM; AID 588489; GST-MLLE / FITC-PAM2 fluorescence polarization; P11940; in the data active = inhibition above about 35%, passing the limit was not always enough;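 note: plate controls were DMSO wells with GST-MLLE for no effect and wells lacking GST-MLLE protein for full effect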
FID counter: fluorescent intercalator displacement, NS3 helicase counter-screen; DNA fluorescent intercalator displacement, fluorescence; inhibition, % at 7.9 µM; hit rate 0.17% among 290,000; AID 1845; in the data active = inhibition above about 37%;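 note: 0% = vehicle and 100% = reference compound; higher means more ethidium bromide displaced from hairpin DNA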
NS3 helicase inh: inhibitors of Hepatitis C virus NS3 helicase; NS3 helicase DNA unwinding, Cy5 molecular beacon fluorescence; hit rate 0.56% among 290,000; AID 1800; inhibition, % at 10.9 µM;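 active = inhibition above the mean of all tested compounds plus 3 SD, set per campaign, cut at about 35% in these data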;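 note: 0% = DMSO wells and 100% = thioflavine S control wells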
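Control set: DMSO versus 110 µM thioflavine S; Material: NS3 helicase fragment of HCV; Measured by: Cy5 fluorescence at 0 and 60 min, beacon hairpin quenching; Read-out basis: percent inhibition from t60/t0 fluorescence ratio; Times: reaction time 60 min, 25 °C; Repeats: single replicate; Compound dosing: single dose, 10.9 µM nominal final, DMSO 0.8% final.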
core dimer inh: blocks dimerization of HCV core protein | TR-FRET GST/Flag-core106 dimerization, 1536-well | inhibition, % at 5 µM | hit rate 0.33% among 300,000 | AID 1899;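 active = inhibition above the mean of all tested compounds plus 3 SD, set per screening campaign, cut at about 45% in these data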
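test system = GST/Flag-tagged HCV core106 proteins | probe or stimulus = Eu donor and XL665 acceptor anti-tag antibodies | times = compound-protein-antibody incubation 4 h at 22.5 °C | signal = TR-FRET, excitation 340 nm, emission 617 and 671 nm | measure = percent inhibition of core106 dimerization signal | controls = wells lacking GST-core106 and wells with excess unlabelled core106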
* marks the source's active call; other numbers are inactive results; ? = inconclusive; · = no result shown. Shown are actives, neighbours in structure and some others; about 2% of the full set was active somewhere. Unless noted, the rule behind the calls is not given here.

SMILES	PABP polyA inh	eIF4H inh	PABP1 MLLE inh	FID counter	NS3 helicase inh	core dimer inh
CC(OC(=O)/C=C/c1ccc2ccccc2n1)C(=O)NCc1ccccc1 (centres undefined)	·	·	-27	·	·	2
COCC(=O)NCc1ccc2c(c1)cc(C)n2C	4	28	34	-7	0	-1
Cc1cc(C)c(S(=O)(=O)N2CCN(CCN3C(=O)c4cccc5cccc(c45)C3=O)CC2)cc1[N+](=O)[O-]	9	9	·	2	-2	·
CCCn1c(C)cc(-c2csc(N)n2)c1C	122	122*	22	-5	14	2
CS(=O)(=O)c1ccc(C(=O)Nc2ccc(N3CCOCC3)cc2)c(Cl)c1	-7	-8	-7	2	2	-5
Cc1cccc(/C(N)=N/OC(=O)c2ccc3c(c2)OCO3)c1	72*	2.0*	5	-9	12	0
Cc1ccc(-c2csc(/C=C3/SC(C)C(=O)N3CC(=O)Nc3ccccc3F)n2)cc1 (centres undefined)	·	·	-9	·	·	·
CCCCC[n+]1cccc2c3ccccc3ccc21	-10	-4	-140	19	-18	-3
O=C(O)CC(c1cccc2ccccc12)N1Cc2ccccc2C1=O (centres undefined)	-12	0	-5	-38	9	3
CCOC(=O)C1=C(CSc2nc(-c3ccncc3)ccc2C#N)OC(N)=C(C#N)C1c1cccnc1 (centres undefined)	119*	120*	1	-16	6	11
O=c1c2c3c(sc2n2cnnc2n1Cc1ccccc1)CN(Cc1ccccc1)CC3	14	1	-60	-5	-29	51*
Cc1nonc1OCCNCc1c(C(=O)N(C)C)nc2ccc(Cl)cn12	62*	87*	-1	-14	8	-4
C/C=C/C=C\C(=O)Nc1cccc(C2=NOC3(C2)C[C@@H](C(N)=O)N(C(=O)/C(C)=C/C)C3)c1 (some centres undefined)	13	1	3	·	·	52*
COc1cccc(C2/C(=C(/O)c3ccc4c(c3)CC(C)O4)C(=O)C(=O)N2CC2CCCO2)c1 (centres undefined)	3	21	6	-71	13	·
COc1cc(C)c(CNc2ccc(OC)c(OC)c2)cc1C	81*	63*	·	2	-10	-1
COc1cc(/C=N/NC(=O)C(=O)NCc2ccco2)cc(Cl)c1O	3.8*	?	3	-6	0	-11
Cc1cc(C(=O)OCC(=O)Nc2sc3c(c2C#N)CCC(C)C3)c2ccccc2n1 (centres undefined)	-28	34	-11	-6	32	53*
CCc1ccccc1NC(=S)N(CCCN(C)C)Cc1cc2cc3c(cc2[nH]c1=O)OCO3	2	-7	-44	43*	-14	2
CN1C(=O)N(C)C2(c3ccccc3)Nn3c(s/c(=C/c4ccco4)c3=O)=NC12c1ccccc1 (centres undefined)	43*	50	-12	-5	7	7
COCCCN(C(=S)NC(=O)c1ccc(Br)cc1)c1c(N)n(Cc2ccccc2)c(=O)[nH]c1=O	-3	-4	24	-31	6	-1
COc1ccc(CCNC(=O)Nc2nc(C(N)COCc3ccccc3)cs2)cc1OC (centres undefined)	·	·	-6	·	·	·
CC1Cc2ccccc2N1Cc1cc(=O)n2ccsc2n1 (centres undefined)	-5	70	5	-10	3	68*
Cc1ccc(CN2CCN(/N=C/c3ccc(C(=O)O)cc3)CC2)cc1	2	85*	1	-6	15	-3
CC(C)C(c1nnnn1Cc1ccccc1)N(CCCO)Cc1cc2cc3c(cc2[nH]c1=O)OCO3 (centres undefined)	94*	111*	28	-13	-6	12
O=C1CC(c2ccco2)Cc2nc(Nc3nc(-c4ccccc4)c4ccccc4n3)ncc21 (centres undefined)	9	11	25	-16	7	59*
SMILES	PABP polyA inh	eIF4H inh	PABP1 MLLE inh	FID counter	NS3 helicase inh	core dimer inh
Cc1ccccc1S(=O)(=O)NC(=O)C1(C)CCN1C(=O)CC1CCCC1 (centres undefined)	·	·	1	·	·	·
O=C(N/N=C/c1ccncc1)c1cc([N+](=O)[O-])cc([N+](=O)[O-])c1O	24	76*	6	-5	30	6
CCCCNC(=S)N=Nc1c(O)[nH]c2ccccc12	4	1	31	-9	-4	-2
C#Cc1ccc([C@@H]2C=C(C(=O)NCc3ccccc3)O[C@H](OCc3ccc(CO)cc3)C2)cc1	-5	2	1	-28	13	47*
Cc1coc2c1C(=O)C(=O)c1c-2ccc2c(C)cccc12	79*	78*	-1	·	·	-4
CCS(=O)(=O)c1ccc(N=Nc2ccc(O)c3ncccc23)c(OC)c1	0	8	-46	-4	-9	·
CCOc1ccc(-c2ccc(/C=C3/C(=N)N4C=CSC4=NC3=O)o2)c([N+](=O)[O-])c1	-5	?	-10	-14	10	6
Cc1ccc(NC(=O)Nc2cccc(C)n2)cc1	-9	2	-5	-23	3	-3
Cc1ccc(C)c(-n2c(N)c(C(N)=O)sc2=S)c1	·	·	15	-5	-9	7
COc1ccc(-n2c(CN3CCOCC3)nc3ccc([N+](=O)[O-])cc3c2=O)c(OC)c1	-6	7	-2	-18	11	65*
CC1=CN2C(c3cccc([N+](=O)[O-])c3)=NON(c3ccc(C)cn3)C2C=C1 (centres undefined)	·	·	-11	·	·	·
CS(=O)(=O)NCCSc1cc(C(F)(F)F)nc2ccccc12	84*	64*	0	-8	-3	1
N#C/C(=C\c1ccncc1)c1nc2ccccc2o1	-5	1	-18	-4	-12	1
COc1cc(/C=C/C(=O)OCC(=O)Nc2ccc([N+](=O)[O-])cc2)ccc1O	5	3	-3	6	-4	5
CCOC(=O)c1ccc(N2C(=O)CC(Sc3ncccn3)C2=O)cc1 (centres undefined)	1	-2	41*	-8	-2	5
COC(=O)[C@H](CCSC)NC(=O)Cn1cnc2c(NCc3ccccc3)ncnc21	·	·	-10	·	·	·
CCCCNC(=O)C1(C)CCN1C(=O)c1cc(-c2ccccc2)cs1 (centres undefined)	·	·	-12	·	·	·
CC(=O)Nc1ccc(N=Cc2nc(-c3ccc(C)cc3)oc2O)cc1	?	?	39	-1	-5	65*
Cc1[nH]nc2c1C(c1ccc(-c3ccc(Cl)cc3)o1)C(C#N)=C(N)O2 (centres undefined)	4	18	-1	-12	23	-3
S=c1[nH]ncn2c1cc1oc3ccccc3c12	2	7	-117	1	-2	64*
Nc1cccc2c(=O)c3ccccc3[nH]c12	92*	92*	-51	-6	25	-26
COc1cccc(OC)c1-c1nn2c(-c3cc(-c4ccccc4)n[nH]3)nnc2s1	-5	-8	-213	3	-2	54*
C[C@@H]1CN([C@H](C)CO)C(=O)c2cc(C3=CCCCC3)cnc2O[C@@H]1CN(C)Cc1ccccc1C(=O)O	·	·	-16	·	·	·
COC(=O)N/N=C/c1cc(OC)c(O)c([N+](=O)[O-])c1	-6	6	3	-4	-8	-29
COCCNC(=O)C1(C(F)(F)F)CC(CCCO)CCCO1 (centres undefined)	·	·	-4	·	·	12
